In ChEMBL document CHEMBL4052823, “Extra Sugar on Vancomycin: New Analogues for Combating Multidrug-Resistant Staphylococcus aureus and Vancomycin-Resistant Enterococci” (J Med Chem, 2018):
≈ marks a conversion by molar mass, not a printed value. Calls of active or inactive are those of the source. The rule behind the calls is not given here.

Columns and labels:
Enterococcus faecium [1] = assay: Antibacterial activity against glycopeptide-resistant Enterococcus faecium Efm-HS-06188 vanA after 24 hrs by broth microdilution method; assay type: functional; conditions: Efm-HS-06188, 24 h
How it was run: (§1)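 Broth microdilution in cation-adjusted Mueller-Hinton II broth. DMSO stocks were diluted in broth and twofold serially from 128 to 0.0625 μg/mL or lower. Each well was inoculated with ~10^5 CFU of exponential-phase bacteria and incubated at 37 °C for 24 h. MIC was the lowest concentration giving complete growth inhibition, read per CLSI. Growth controls contained broth plus DMSO.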

Enterococcus faecium [2] = assay: Antibacterial activity against glycopeptide-resistant Enterococcus faecium Efm-HS-0649 vanA after 24 hrs by broth microdilution method; assay type: functional; conditions: Efm-HS-0649, 24 h; how it was run: as §1
Staphylococcus aureus [3] = assay: Antibacterial activity against methicillin-resistant Staphylococcus aureus USA300 LAC infected in BALB/c mouse assessed as increase in mouse survival rate at 7 mg/kg, ip administered as single dose after 10 days relative to control; assay type: functional, organism-based
How it was run: (§2)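 Female BALB/c mice, 6−8 weeks old, were anesthetized with pentobarbital and infected retro-orbitally with ~2.35 × 10^8 CFU of exponential-phase USA300 LAC, 15 per group. A single 7 mg/kg ip dose was given 1 h after infection. Deaths were recorded daily to build survival curves.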

Enterococcus faecium [4] = assay: Antibacterial activity against glycopeptide-resistant Enterococcus faecium Efm-HS-vb01 vanB after 24 hrs by broth microdilution method; assay type: functional; conditions: Efm-HS-vb01, 24 h; how it was run: as §1
Enterococcus faecium [5] = assay: Antibacterial activity against glycopeptide-resistant Enterococcus faecium Efm-HS-0847 vanM after 24 hrs by broth microdilution method; assay type: functional; conditions: Efm-HS-0847, 24 h; how it was run: as §1
Staphylococcus aureus [6] = assay: Antibacterial activity against vancomycin/methicillin-susceptible Staphylococcus aureus Newman […] after 24 hrs by broth microdilution method; assay type: functional
How it was run: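 Broth microdilution in cation-adjusted Mueller-Hinton II broth. […] Each well received ~10^5 CFU of exponential-phase bacteria and was incubated at 37 °C for 24 h. MIC was taken as the lowest concentration giving complete growth inhibition, interpreted per CLSI.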

Enterococcus faecium [7] = assay: Antibacterial activity against glycopeptide-resistant Enterococcus faecium Efm-HS-08257 vanM after 24 hrs by broth microdilution method; assay type: functional; conditions: Efm-HS-08257, 24 h; how it was run: as §1
Staphylococcus aureus [8] = assay: Antibacterial activity against healthcare-associated methicillin-resistant/vancomycin-intermediate Staphylococcus aureus Mu50 after 24 hrs by broth microdilution method; assay type: functional; conditions: Mu50, 24 h; how it was run: as §1
[9] = Volume of distribution at steady state in CD1 mouse at 5 mg/kg, iv; assay type: ADME, organism-based; conditions: in vivo, read-out: Vdss
How it was run: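 Fasted male CD-1 mice (18−22 g), 5 mg/kg single dose into the tail vein, 6 per group. T1/2, AUClast, AUCINF_obs, CL_obs, MRTINF_obs and VSS_obs were calculated for each animal from its time−concentration curve.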

Staphylococcus aureus [10] = assay: Antibacterial activity against methicillin-resistant Staphylococcus aureus USA300 LAC infected in BALB/c mouse assessed as mouse survival rate at 7 mg/kg, ip administered as single dose measured after 10 days relative to control; assay type: functional; how it was run: as §2
L02 = assay: Cytotoxicity against human HL7702 cells assessed as decrease in cell viability at 10 to 100 uM after 72 hrs by CCK8 assay; assay type: cell-based; conditions: l02, 72 h
How it was run: (§3)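 HK-2 and HL-7702 cells were seeded at ~5000 cells/well, incubated overnight, then exposed to compound at final 10, 50 and 100 μM for 72 h. CCK-8 was added for 1.5 h at 37 °C and OD450 read. Viability was OD treated / OD untreated × 100, with triplicates.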

Staphylococcus aureus [11] = assay: Antibacterial activity against healthcare-associated methicillin-resistant/vancomycin-intermediate Staphylococcus aureus Mu50 infected in BALB/c mouse assessed as decrease in liver CFU levels at 7 mg/kg, ip administered twice in 24 hrs interval measured after 5 days; assay type: functional, organism-based
How it was run: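 Female BALB/c mice, 6−8 weeks old, were anesthetized with pentobarbital and infected retro-orbitally with ~3.8 × 10^8 CFU of exponential-phase Mu50, 12 per group. Treatment started 1 h post-infection: 7 mg/kg ip in sterile water, two doses 24 h apart. At day 5 mice were euthanized and liver homogenates plated on TSA for CFU counts. Groups were compared by two-tailed Mann−Whitney test.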

[12] = Clearance in CD1 mouse at 5 mg/kg, iv; assay type: ADME, organism-based; conditions: in vivo
How it was run: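 Fasted male CD-1 mice (18−22 g), 5 mg/kg single dose into the tail vein, 6 per group. Blood sampled at 0.25, 0.75, 2, 4, 8 and 24 h and analysed by UPLC-MS/MS. T1/2, AUClast, AUCINF_obs, CL_obs, MRTINF_obs and VSS_obs were calculated for each animal from its time−concentration curve.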

HK-2 = assay: Cytotoxicity against human HK2 cells assessed as decrease in cell viability at 10 to 100 uM after 72 hrs by CCK8 assay; assay type: cell-based; conditions: hk-2, 72 h; how it was run: as §3
Staphylococcus aureus [13] = assay: Potency index, ratio of telavancin MIC90 to test compound MIC90 for vancomycin/methicillin-susceptible Staphylococcus aureus Newman […]; assay type: functional

Structure (SMILES) | MIC (Enterococcus faecium [1]) | MIC (Enterococcus faecium [2]) | Activity (Staphylococcus aureus [3]) | MIC (Enterococcus faecium [4]) | MIC (Enterococcus faecium [5]) | MIC90 (Staphylococcus aureus [6]) | MIC (Enterococcus faecium [7]) | MIC90 (Staphylococcus aureus [8]) | Vd [9] | survival at 7 mg/kg (Staphylococcus aureus [10]; 240 h) | Activity (L02) | Activity (Staphylococcus aureus [11]) | clearance [12] | Activity (HK-2) | Ratio (Staphylococcus aureus [13]) | Activity (Staphylococcus aureus [10])
CN[C@H](CC(C)C)C(=O)N[C@H]1C(=O)N[C@@H](CC(N)=O)C(=O)N[C@H]2C(=O)N[C@H]3C(=O)N[C@H](C(=O)N[C@H](C(=O)O)c4cc(O)c(CNCCO)c(O)c4-c4cc3ccc4O)[C@H](O)c3ccc(c(Cl)c3)Oc3cc2cc(c3O[C@@H]2O[C@H](CO)[C@@H](O)[C@H](O)[C@H]2O[C@H]2C[C@](C)(NCc3ccc(-c4ccc(C(F)(F)F)cc4)cc3)[C@H](O)[C@H](C)O2)Oc2ccc(cc2Cl)[C@H]1O | 1 µg/mL (≈ 0.569 µM) | 1 µg/mL (≈ 0.569 µM) | Active | ≤ 0.06 µg/mL | 4 µg/mL (≈ 2.28 µM) | 0.015 µg/mL (≈ 0.00854 µM) | 2 µg/mL (≈ 1.14 µM) | 0.12 µg/mL (≈ 0.0683 µM) |  |  |  |  |  |  |  | 
CN[C@H](CC(C)C)C(=O)N[C@H]1C(=O)N[C@@H](CC(N)=O)C(=O)N[C@H]2C(=O)N[C@H]3C(=O)N[C@H](C(=O)N[C@H](C(=O)O)c4cc(O)cc(O)c4-c4cc3ccc4O)[C@H](O)c3ccc(c(Cl)c3)Oc3cc2cc(c3O[C@@H]2O[C@H](CO)[C@@H](O)[C@H](O)[C@H]2O[C@H]2C[C@](C)(N)[C@H](O)[C@H](C)O2)Oc2ccc(cc2Cl)[C@H]1O [VANCOMYCIN] | > 128 µg/mL | > 128 µg/mL |  | 64 µg/mL (≈ 44.2 µM) | > 128 µg/mL | 2 µg/mL (≈ 1.38 µM) | > 128 µg/mL | 8 µg/mL (≈ 5.52 µM) | 3.08 L/kg | 6.67% | Toxic | inactive | 68.7 mL/min/kg | Toxic |  | 
CCCCCCCCCCN[C@@]1(C)C[C@H](O[C@H]2[C@H](Oc3c4cc5cc3Oc3ccc(cc3Cl)[C@@H](O)[C@@H](NC(=O)[C@@H](CC(C)C)NC)C(=O)N[C@@H](CC(N)=O)C(=O)N[C@H]5C(=O)N[C@H]3C(=O)N[C@H](C(=O)N[C@H](C(=O)O)c5cc(O)c(CN[C@H]6C(O)O[C@H](CO)[C@H](O)[C@@H]6O)c(O)c5-c5cc3ccc5O)[C@H](O)c3ccc(c(Cl)c3)O4)O[C@H](CO)[C@@H](O)[C@@H]2O)O[C@@H](C)[C@H]1O (stereo partly specified) | 8 µg/mL (≈ 4.49 µM) | 8 µg/mL (≈ 4.49 µM) |  | 0.5 µg/mL (≈ 0.281 µM) | 32 µg/mL (≈ 18 µM) | 0.03 µg/mL (≈ 0.0168 µM) | 16 µg/mL (≈ 8.99 µM) | 0.25 µg/mL (≈ 0.14 µM) |  |  |  |  |  |  | 8 - 16 | 
CCCCCCCCCCNCCN[C@@]1(C)C[C@H](O[C@H]2[C@H](Oc3c4cc5cc3Oc3ccc(cc3Cl)[C@@H](O)[C@@H](NC(=O)[C@@H](CC(C)C)NC)C(=O)N[C@@H](CC(N)=O)C(=O)N[C@H]5C(=O)N[C@H]3C(=O)N[C@H](C(=O)N[C@H](C(=O)O)c5cc(O)c(CNCP(=O)(O)O)c(O)c5-c5cc3ccc5O)[C@H](O)c3ccc(c(Cl)c3)O4)O[C@H](CO)[C@@H](O)[C@@H]2O)O[C@@H](C)[C@H]1O [TELAVANCIN] | 8 µg/mL (≈ 4.56 µM) | 4 µg/mL (≈ 2.28 µM) |  | 1 µg/mL (≈ 0.57 µM) | 4 µg/mL (≈ 2.28 µM) | 0.25 µg/mL (≈ 0.142 µM) | 0.12 µg/mL (≈ 0.0684 µM) | 1 µg/mL (≈ 0.57 µM) |  |  | Toxic | Active | 5.1 mL/min/kg | Non-Toxic |  | Active
